According to ChEMBL document CHEMBL1153527, “Discovery of a novel series of quinolone and naphthyridine derivatives as potential topoisomerase I inhibitors by scaffold modification” (J Med Chem, 2009):

Experiments:
[1] = tested on: MCF7; test: Cytotoxicity against estrogen receptor-positive human MCF7 cells expressing wild type p53 after 48 hrs by SRB assay; type: functional, cell-based; conditions: MCF7, 48 h
Summary of the method: (§1)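 Cell lines came from CCRC, Taiwan. Cells were seeded at about 5 × 10^3 per well and left overnight. They were then given serum-free medium containing 0-10 μM compound (0.08-10 μM serial dilutions) for 48 h at 37 °C. Cells were fixed with TCA (10% final), stained with SRB (0.4% final), and the dye was dissolved in 10 mM Tris with A515 read. IC50 was taken from a fitted log concentration-response curve.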

[2] = tested on: AGS; test: Cytotoxicity against human AGS cells expressing wild type p53 after 48 hrs by SRB assay; type: functional, cell-based; summary of the method: as §1
[3] = tested on: Bel-7402; test: Cytotoxicity against human Bel7402 cells after 48 hrs by MTT assay; type: functional, cell-based; conditions: Bel-7402, 48 h
[4] = Cytotoxicity against estrogen receptor-negative human […] cells expressing p53 mutant after 48 hrs by SRB assay; type: functional, cell-based; summary of the method: as §1
[5] = tested on: HT-29; test: Cytotoxicity against human HT-29 cells expressing p53 mutant after 48 hrs by SRB assay; type: functional, cell-based; conditions: HT-29, 48 h; summary of the method: as §1
[6] = tested on: PC-3; test: Cytotoxicity against p53-deficient human PC3 cells after 48 hrs by SRB assay; type: functional, cell-based; conditions: PC-3, 48 h; summary of the method: as §1
[7] = tested on: U-937; test: Cytotoxicity against human U937 cells expressing p53 mutant after 48 hrs by SRB assay; type: functional, cell-based; conditions: U-937, 48 h
[8] = Cytotoxicity against p53-deficient human Hep3B cells after 48 hrs by SRB assay; type: functional, cell-based, Hep 3B2; summary of the method: as §1
[9] = tested on: A2780; test: Cytotoxicity against human A2780 cells after 48 hrs by MTT assay; type: functional, cell-based; conditions: A2780, 48 h
[10] = tested on: HepG2; test: Cytotoxicity against human HepG2 cells expressing wild type p53 after 48 hrs by SRB assay; type: functional, cell-based; conditions: HepG2, 48 h; summary of the method: as §1
[11] = tested on: HeLa; test: Cytotoxicity against p53-deficient human HeLa cells after 48 hrs by SRB assay; type: functional, cell-based; summary of the method: as §1
[12] = tested on: A549; test: Cytotoxicity against human A549 cells expressing wild type p53 after 48 hrs by SRB assay; type: functional, cell-based; conditions: A549, 48 h; summary of the method: as §1
[13] = tested on: K562; test: Cytotoxicity against p53-deficient human K562 cells after 48 hrs by SRB assay; type: functional, cell-based; conditions: K562, 48 h
[14] = tested on: THP-1; test: Cytotoxicity against human THP1 cells expressing p53 mutant after 48 hrs by SRB assay; type: functional, cell-based; conditions: THP-1, 48 h
[15] = tested on: KB; test: Cytotoxicity against human KB cells after 48 hrs by MTT assay; type: functional, cell-based

`CCn1cc(-c2nc3ccccc3[nH]2)c(=O)c2cc(F)c(N3CCNCC3)cc21` showed a GI50 [1] greater than 10 µM, an IC50 [1] greater than 10 µM and a GI50 [2] of 9.5 µM. The IC50 [2] was greater than 10 µM, the IC50 [3] was 27.4 µM and the GI50 [4] was greater than 10 µM. For the same molecule, the IC50 [4] was greater than 10 µM, the GI50 [5] was greater than 10 µM and the IC50 [5] was greater than 10 µM. The GI50 [6] was greater than 10 µM, the IC50 [6] was greater than 10 µM and the IC50 [7] was greater than 10 µM. The GI50 [8] was greater than 10 µM, the IC50 [8] was greater than 10 µM and the IC50 [9] was 0.8 µM. The GI50 [10] was greater than 10 µM, the IC50 [10] was greater than 10 µM and the GI50 [11] was greater than 10 µM. It also gave an IC50 [11] greater than 10 µM, a GI50 [12] of 0.6 µM and an IC50 [12] of 4.7 µM. The IC50 [13] was greater than 10 µM, the IC50 [14] was greater than 10 µM and the IC50 [15] was 10.5 µM.
For `CCn1cc(-c2nc3ccc(Cl)cc3[nH]2)c(=O)c2cc(F)c(N3CCNCC3)nc21`, the IC50 [3] was 21.5 µM, the IC50 [9] was 6.3 µM and the IC50 [15] was 10.3 µM.
Work on `CCn1cc(-c2nc3ccccc3s2)c(=O)c2cc(F)c(N3CCNCC3)cc21` yielded an IC50 [3] of 24.3 µM, an IC50 [9] of 11.3 µM and an IC50 [15] of 28.7 µM.
For `CCn1cc(-c2nc3ccc([N+](=O)[O-])cc3s2)c(=O)c2cc(F)c(N3CCNCC3)nc21`, the IC50 [3] was 24.6 µM, the IC50 [9] was 200 µM and the IC50 [15] was 179 µM.
`CCn1cc(-c2nc3ccc(N)cc3[nH]2)c(=O)c2cc(F)c(N3CCN(C)CC3)cc21` gave a GI50 [1] greater than 10 µM, an IC50 [1] greater than 10 µM and a GI50 [2] of 10 µM. The IC50 [2] was greater than 10 µM, the IC50 [3] was greater than 50 µM and the GI50 [4] was greater than 10 µM. The IC50 [4] was greater than 10 µM, the GI50 [5] was greater than 10 µM and the IC50 [5] was greater than 10 µM. The GI50 [6] was greater than 10 µM, the IC50 [6] was greater than 10 µM and the IC50 [7] was greater than 10 µM. For the same molecule, the GI50 [8] was greater than 10 µM, the IC50 [8] was greater than 10 µM and the IC50 [9] was greater than 50 µM. The GI50 [10] was greater than 10 µM, the IC50 [10] was greater than 10 µM and the GI50 [11] was greater than 10 µM. For the same molecule, the IC50 [11] was greater than 10 µM, the GI50 [12] was 1 µM and the IC50 [12] was greater than 10 µM. The IC50 [13] was greater than 10 µM, the IC50 [14] was greater than 10 µM and the IC50 [15] was greater than 50 µM.
For `CCn1cc(-c2nc3ccc([N+](=O)[O-])cc3[nH]2)c(=O)c2cc(F)c(N3CCN(C)CC3)cc21`, the IC50 [3] was 4.4 µM, the IC50 [9] was 4.7 µM and the IC50 [15] was 2.5 µM.
For `CCn1cc(-c2nc3ccc([N+](=O)[O-])cc3o2)c(=O)c2cc(F)c(N3CCN(C)CC3)cc21`, the IC50 [3] was 50.2 µM, the IC50 [9] was 39.6 µM and the IC50 [15] was 40.3 µM.
`CCn1cc(-c2nc3ccccc3o2)c(=O)c2cc(F)c(N3CCNC(C)C3)c(F)c21` (stereo not drawn) showed an IC50 [3] of 5.7 µM, an IC50 [9] of 83.5 µM and an IC50 [15] of 18.9 µM.
In the case of `CCn1cc(-c2nc3ccccc3o2)c(=O)c2cc(F)c(Cl)cc21`, the IC50 [3] is reported as 28.9 µM, the IC50 [9] is reported as 78.4 µM and the IC50 [15] is reported as 10.2 µM.
`CCn1cc(-c2nc3ccccc3o2)c(=O)c2cc(F)c(N3CCNCC3)nc21` gave an IC50 [3] of 16.8 µM, an IC50 [9] of 15.3 µM and an IC50 [15] of 11.7 µM.
`CCn1cc(-c2nc3ccccc3[nH]2)c(=O)c2cc(F)c(N3CCN(C)CC3)cc21` gave an IC50 [15] of 36.7 µM.
For `CCn1cc(-c2nc3ccc([N+](=O)[O-])cc3[nH]2)c(=O)c2cc(F)c(N3CCNC(C)C3)c(F)c21` (stereo not drawn), the GI50 [1] was 2.6 µM, the IC50 [1] was 4.9 µM and the GI50 [2] was 2.6 µM. For the same molecule, the IC50 [2] was 8.2 µM, the IC50 [3] was 1.1 µM and the GI50 [4] was 1.8 µM. The IC50 [4] was 5.5 µM, the GI50 [5] was 4.2 µM and the IC50 [5] was 7.5 µM. For the same molecule, the GI50 [6] was 7.9 µM, the IC50 [6] was 9.6 µM and the IC50 [7] was greater than 10 µM. For the same molecule, the GI50 [8] was 1.6 µM, the IC50 [8] was 5.5 µM and the IC50 [9] was 2.3 µM. For the same molecule, the GI50 [10] was 1.5 µM, the IC50 [10] was 4.2 µM and the GI50 [11] was 1.4 µM. It also gave an IC50 [11] of 2.4 µM, a GI50 [12] of 0.6 µM and an IC50 [12] of 2.4 µM. It also gave an IC50 [13] of 4.7 µM, an IC50 [14] of 7.8 µM and an IC50 [15] of 2.3 µM.
For `CCn1cc(-c2nc3ccccc3o2)c(=O)c2cc(F)c(N3CCN(C)CC3)cc21`, the IC50 [3] was 2 µM, the IC50 [9] was 0.7 µM and the IC50 [15] was 87.4 µM.
`CCn1cc(-c2nc3ccc([N+](=O)[O-])cc3[nH]2)c(=O)c2cc(F)c(N3CCNCC3)cc21` showed an IC50 [3] of 2.1 µM, an IC50 [9] of 1.6 µM and an IC50 [15] of 1.1 µM.
